ChEMBL document CHEMBL4011617, “Ugi Reaction-Derived α-Acyl Aminocarboxamides Bind to Phosphatidylinositol 3-Kinase-Related Kinases, Inhibit HSF1-Dependent Heat Shock Response, and Induce Apoptosis in Multiple Myeloma Cells” (J Med Chem, 2017)
Active and inactive are the calls of the source. The rule behind the calls is not given here.

Legend:
INA-6 [1] = assay: Inhibition of heat shock response in human INA-6 cells assessed as reduction in HSF-1 mediated upregulation of the heat shock protein HSP72 at 50 uM preincubated for 4 hrs followed by HSP90 inhibitor and HSR inducer NVP-AUY922 addition measured after 4 hrs by Western blot method; format: functional, cell-based
Outline: (§1)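 INA-6 myeloma cells pretreated with test compound for 4 h, then co-treated with the HSP90 inhibitor/HSR inducer NVP-AUY922 for a further 4 h. Cells harvested; HSP72, HSP27, HSF1 or phospho-HSF1 probed by Western blot with β-actin as loading control. DMSO-only cells were the negative control; NVP-AUY922-only cells were the positive control.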

INA-6 [2] = assay: Inhibition of heat shock response in human INA-6 cells assessed as reduction in HSF-1 mediated upregulation of the heat shock protein HSP72 at 50 uM preincubated for 4 hrs followed by HSP90 inhibitor and HSR inducer NVP-AUY922 addition measured after 4 hrs by ELISA; format: functional, cell-based
Outline: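 HSP72 quantified by ELISA in the same protein lysates used for Western blots. INA-6 cells received compound for 4 h, then NVP-AUY922 co-treatment for 4 h more to stimulate HSF1. DMSO-only and NVP-AUY922-only cells served as negative and positive controls.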

INA-6 [3] = assay: Inhibition of heat shock response in human INA-6 cells assessed as reduction in HSF-1 mediated upregulation of the heat shock protein HSP27 at 50 uM preincubated for 4 hrs followed by HSP90 inhibitor and HSR inducer NVP-AUY922 addition measured after 4 hrs by Western blot method; format: functional, cell-based; outline: as §1
INA-6 [4] = assay: Inhibition of heat shock response in human INA-6 cells assessed as reduction in HSF-1 mediated upregulation of the heat shock protein HSP27 at 50 uM preincubated for 4 hrs followed by HSP90 inhibitor and HSR inducer NVP-AUY922 addition measured after 4 hrs by ELISA; format: functional, cell-based
INA-6 [5] = assay: Downregulation of NVP-AUY922-induced HSF-1 protein expression in human INA-6 cells at 50 uM preincubated for 4 hrs followed by NVP-AUY922 addition measured after 4 hrs by Western blot method; format: functional, cell-based; outline: as §1
[6] = target: T1, Heat shock factor protein 1 (Homo sapiens) (UniProt Q00613); assay: Inhibition of NVP-AUY922-induced HSF-1 phosphorylation at S326 residue in human INA-6 cells at 50 uM preincubated for 4 hrs followed by NVP-AUY922 addition measured after 4 hrs by Western blot method; format: cell-based; outline: as §1
T1 sequence (whole entry): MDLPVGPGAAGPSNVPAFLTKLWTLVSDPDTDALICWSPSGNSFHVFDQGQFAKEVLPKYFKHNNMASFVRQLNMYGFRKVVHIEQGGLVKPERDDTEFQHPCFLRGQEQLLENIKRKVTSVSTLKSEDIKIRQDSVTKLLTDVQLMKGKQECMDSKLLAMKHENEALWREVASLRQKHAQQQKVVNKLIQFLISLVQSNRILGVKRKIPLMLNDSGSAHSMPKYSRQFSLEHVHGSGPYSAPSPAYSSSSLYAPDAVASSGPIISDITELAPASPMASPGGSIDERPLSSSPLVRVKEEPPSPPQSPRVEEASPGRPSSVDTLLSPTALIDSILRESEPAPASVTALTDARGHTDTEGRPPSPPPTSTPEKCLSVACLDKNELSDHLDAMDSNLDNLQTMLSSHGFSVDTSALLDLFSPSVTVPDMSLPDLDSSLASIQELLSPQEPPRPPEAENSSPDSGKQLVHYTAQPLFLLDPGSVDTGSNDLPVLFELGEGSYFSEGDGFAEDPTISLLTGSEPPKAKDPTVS

INA-6 [7] = assay: Effect on NVP-AUY922-induced HSF-1 mRNA expression in human INA-6 cells at 50 uM preincubated for 4 hrs followed by NVP-AUY922 addition measured after 4 hrs by RT-PCR method; format: functional, cell-based
Outline: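 INA-6 cells exposed to compound for 4 h, then co-treated with 10 nM NVP-AUY922 for another 4 h. Total RNA isolated; HSP27, HSP72 and HSF1 transcripts measured by real-time PCR and normalized to α-tubulin. Means and standard deviations from three independent experiments.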

[8] = target: CCR4-NOT transcription complex subunit 1 (Homo sapiens) (UniProt A5YKK6); assay: Binding affinity to CCR4-NOT transcription complex subunit 1 in human INA-6 cells after 3 hrs by nanoLC-MS/MS method; format: cell-based
Outline: (§2)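 The biotinylated inhibitor was loaded on streptavidin beads, with empty beads as the control. Eluates were trypsin-digested and run by nanoLC-MS/MS. Inhibitor/control ratios came from label-free quantification, taken as medians of five biological replicates. Enrichment was called at Benjamini-Hochberg-adjusted limma p < 0.02.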

[9] = target: CCR4-NOT transcription complex subunit 2 (Homo sapiens) (UniProt Q9NZN8); assay: Binding affinity to CCR4-NOT transcription complex subunit 2 in human INA-6 cells after 3 hrs by nanoLC-MS/MS method; format: cell-based; outline: as §2
[10] = target: CCR4-NOT transcription complex subunit 6-like (Homo sapiens) (UniProt Q96LI5); assay: Binding affinity to CCR4-NOT transcription complex subunit 6-like in human INA-6 cells after 3 hrs by nanoLC-MS/MS method; format: cell-based; outline: as §2
[11] = target: CCR4-NOT transcription complex subunit 7 (Homo sapiens) (UniProt Q9UIV1); assay: Binding affinity to CCR4-NOT transcription complex subunit 7 in human INA-6 cells after 3 hrs by nanoLC-MS/MS method; format: cell-based; outline: as §2
[12] = target: CCR4-NOT transcription complex subunit 3 (Homo sapiens) (UniProt O75175); assay: Binding affinity to CCR4-NOT transcription complex subunit 3 in human INA-6 cells after 3 hrs by nanoLC-MS/MS method; format: cell-based; outline: as §2
[13] = target: DNA-dependent protein kinase catalytic subunit (Homo sapiens) (UniProt P78527); assay: Binding affinity to PRKDC protein in human INA-6 cells after 3 hrs by nanoLC-MS/MS method; format: cell-based; outline: as §2
[14] = target: Serine-protein kinase ATM (Homo sapiens) (UniProt Q13315); assay: Binding affinity to ATM protein in human INA-6 cells after 3 hrs by nanoLC-MS/MS method; format: cell-based; outline: as §2
[15] = target: Serine/threonine-protein kinase ATR (Homo sapiens) (UniProt Q13535); assay: Binding affinity to ATR protein in human INA-6 cells after 3 hrs by nanoLC-MS/MS method; format: cell-based; outline: as §2
[16] = target: Serine/threonine-protein kinase mTOR (Homo sapiens) (UniProt P42345); assay: Binding affinity to mTOR protein in human INA-6 cells after 3 hrs by nanoLC-MS/MS method; format: cell-based; outline: as §2
[17] = target: CCR4-NOT transcription complex subunit 9 (Homo sapiens) (UniProt Q92600); assay: Binding affinity to RCD1 protein in human INA-6 cells after 3 hrs by nanoLC-MS/MS method; format: cell-based; outline: as §2
CCR4-NOT transcription complex subunit 9 (Homo sapiens), sequence (Q92600 whole entry, one chain of several): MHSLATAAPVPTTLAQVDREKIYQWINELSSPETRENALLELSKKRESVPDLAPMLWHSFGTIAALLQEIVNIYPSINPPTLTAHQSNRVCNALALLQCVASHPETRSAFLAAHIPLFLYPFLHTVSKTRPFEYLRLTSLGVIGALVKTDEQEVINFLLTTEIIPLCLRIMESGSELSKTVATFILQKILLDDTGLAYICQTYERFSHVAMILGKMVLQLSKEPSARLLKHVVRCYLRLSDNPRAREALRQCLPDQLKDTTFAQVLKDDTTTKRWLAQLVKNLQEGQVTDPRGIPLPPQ

CCR4-NOT transcription complex subunit 3 (Homo sapiens), sequence (O75175 whole entry, one chain of several): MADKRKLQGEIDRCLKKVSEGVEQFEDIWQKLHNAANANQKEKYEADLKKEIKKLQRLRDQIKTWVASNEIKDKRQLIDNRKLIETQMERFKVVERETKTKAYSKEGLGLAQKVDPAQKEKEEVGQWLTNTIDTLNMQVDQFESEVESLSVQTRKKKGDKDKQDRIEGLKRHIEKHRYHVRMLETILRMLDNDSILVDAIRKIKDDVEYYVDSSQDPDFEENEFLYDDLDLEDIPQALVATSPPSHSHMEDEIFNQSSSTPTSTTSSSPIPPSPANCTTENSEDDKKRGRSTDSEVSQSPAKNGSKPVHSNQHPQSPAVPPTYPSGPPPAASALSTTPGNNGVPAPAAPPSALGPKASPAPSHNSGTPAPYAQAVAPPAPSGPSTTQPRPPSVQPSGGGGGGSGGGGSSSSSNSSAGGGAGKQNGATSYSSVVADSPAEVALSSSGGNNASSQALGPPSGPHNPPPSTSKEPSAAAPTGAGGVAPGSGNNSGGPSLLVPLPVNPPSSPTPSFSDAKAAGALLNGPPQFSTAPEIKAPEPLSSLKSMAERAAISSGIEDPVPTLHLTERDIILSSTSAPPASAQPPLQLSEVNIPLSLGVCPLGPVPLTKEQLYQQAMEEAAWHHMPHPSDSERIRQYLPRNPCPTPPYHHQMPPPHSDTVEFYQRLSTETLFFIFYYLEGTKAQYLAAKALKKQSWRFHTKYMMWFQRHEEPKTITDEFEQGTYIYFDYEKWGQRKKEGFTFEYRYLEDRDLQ
Serine/threonine-protein kinase ATR (Homo sapiens), sequence (Q13535 whole entry, looked up): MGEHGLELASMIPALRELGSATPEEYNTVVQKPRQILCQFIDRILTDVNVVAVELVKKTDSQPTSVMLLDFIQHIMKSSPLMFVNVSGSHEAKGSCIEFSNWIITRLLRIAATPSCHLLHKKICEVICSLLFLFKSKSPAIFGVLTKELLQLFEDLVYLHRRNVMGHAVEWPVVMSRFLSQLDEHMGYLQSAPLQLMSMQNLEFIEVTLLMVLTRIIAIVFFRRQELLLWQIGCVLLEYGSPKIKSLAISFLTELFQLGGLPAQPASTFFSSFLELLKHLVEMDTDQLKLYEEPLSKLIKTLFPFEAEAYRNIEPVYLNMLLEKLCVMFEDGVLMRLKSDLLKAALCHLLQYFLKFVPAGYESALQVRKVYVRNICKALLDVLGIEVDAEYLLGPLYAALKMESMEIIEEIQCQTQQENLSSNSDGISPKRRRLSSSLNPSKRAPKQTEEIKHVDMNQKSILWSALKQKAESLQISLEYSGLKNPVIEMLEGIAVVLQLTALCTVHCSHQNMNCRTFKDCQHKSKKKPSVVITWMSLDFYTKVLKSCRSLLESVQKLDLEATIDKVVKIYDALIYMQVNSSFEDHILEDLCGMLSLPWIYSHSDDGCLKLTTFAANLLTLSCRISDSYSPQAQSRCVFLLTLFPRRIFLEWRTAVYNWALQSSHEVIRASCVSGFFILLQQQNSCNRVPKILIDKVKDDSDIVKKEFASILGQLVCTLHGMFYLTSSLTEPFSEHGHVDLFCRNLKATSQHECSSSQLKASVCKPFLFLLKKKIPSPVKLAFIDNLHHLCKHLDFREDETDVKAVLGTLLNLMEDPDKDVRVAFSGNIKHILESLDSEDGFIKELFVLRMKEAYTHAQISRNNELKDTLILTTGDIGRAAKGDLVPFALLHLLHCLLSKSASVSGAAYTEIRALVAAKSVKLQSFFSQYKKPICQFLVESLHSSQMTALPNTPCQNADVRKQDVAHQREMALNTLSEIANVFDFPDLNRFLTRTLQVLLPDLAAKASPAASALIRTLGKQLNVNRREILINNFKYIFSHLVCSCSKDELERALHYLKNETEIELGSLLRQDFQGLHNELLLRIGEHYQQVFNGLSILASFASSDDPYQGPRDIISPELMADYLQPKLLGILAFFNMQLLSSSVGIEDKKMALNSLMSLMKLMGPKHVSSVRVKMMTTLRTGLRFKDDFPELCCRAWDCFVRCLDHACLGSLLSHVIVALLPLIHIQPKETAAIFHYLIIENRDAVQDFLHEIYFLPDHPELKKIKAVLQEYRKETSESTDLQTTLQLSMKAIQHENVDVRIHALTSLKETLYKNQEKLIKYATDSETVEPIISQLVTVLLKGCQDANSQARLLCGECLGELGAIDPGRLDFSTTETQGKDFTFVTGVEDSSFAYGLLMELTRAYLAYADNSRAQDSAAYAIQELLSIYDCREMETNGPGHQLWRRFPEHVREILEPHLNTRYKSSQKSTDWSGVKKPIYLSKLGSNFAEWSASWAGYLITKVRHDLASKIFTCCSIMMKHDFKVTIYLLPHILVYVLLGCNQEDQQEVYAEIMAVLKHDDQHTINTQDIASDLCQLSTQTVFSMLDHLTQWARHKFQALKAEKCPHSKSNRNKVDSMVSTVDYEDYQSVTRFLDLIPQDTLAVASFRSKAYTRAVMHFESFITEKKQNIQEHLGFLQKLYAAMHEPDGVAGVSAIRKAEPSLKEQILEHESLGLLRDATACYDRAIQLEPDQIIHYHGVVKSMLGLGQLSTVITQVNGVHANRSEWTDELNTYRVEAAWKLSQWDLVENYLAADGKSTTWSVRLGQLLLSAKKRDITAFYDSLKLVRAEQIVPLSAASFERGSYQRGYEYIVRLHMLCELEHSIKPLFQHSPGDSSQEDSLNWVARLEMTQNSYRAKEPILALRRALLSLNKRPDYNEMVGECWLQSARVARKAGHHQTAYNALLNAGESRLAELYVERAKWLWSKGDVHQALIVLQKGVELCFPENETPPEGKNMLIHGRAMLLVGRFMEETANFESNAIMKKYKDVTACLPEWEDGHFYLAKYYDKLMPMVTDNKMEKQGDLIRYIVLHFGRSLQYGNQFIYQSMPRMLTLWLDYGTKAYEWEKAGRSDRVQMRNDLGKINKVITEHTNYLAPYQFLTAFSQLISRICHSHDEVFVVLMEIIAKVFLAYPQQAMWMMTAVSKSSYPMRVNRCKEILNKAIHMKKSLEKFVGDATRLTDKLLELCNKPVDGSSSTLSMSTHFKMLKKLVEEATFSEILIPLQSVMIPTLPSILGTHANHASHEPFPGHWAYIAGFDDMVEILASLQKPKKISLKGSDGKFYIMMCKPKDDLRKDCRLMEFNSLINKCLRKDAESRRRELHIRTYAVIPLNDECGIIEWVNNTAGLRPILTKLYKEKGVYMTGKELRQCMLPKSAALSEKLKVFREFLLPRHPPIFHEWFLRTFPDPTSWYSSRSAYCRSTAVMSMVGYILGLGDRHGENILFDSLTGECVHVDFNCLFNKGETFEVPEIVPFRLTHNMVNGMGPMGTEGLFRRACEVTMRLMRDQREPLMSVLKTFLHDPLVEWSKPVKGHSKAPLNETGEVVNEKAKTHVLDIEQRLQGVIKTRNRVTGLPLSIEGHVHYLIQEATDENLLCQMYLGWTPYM
CCR4-NOT transcription complex subunit 7 (Homo sapiens), sequence (Q9UIV1 whole entry, one chain of several): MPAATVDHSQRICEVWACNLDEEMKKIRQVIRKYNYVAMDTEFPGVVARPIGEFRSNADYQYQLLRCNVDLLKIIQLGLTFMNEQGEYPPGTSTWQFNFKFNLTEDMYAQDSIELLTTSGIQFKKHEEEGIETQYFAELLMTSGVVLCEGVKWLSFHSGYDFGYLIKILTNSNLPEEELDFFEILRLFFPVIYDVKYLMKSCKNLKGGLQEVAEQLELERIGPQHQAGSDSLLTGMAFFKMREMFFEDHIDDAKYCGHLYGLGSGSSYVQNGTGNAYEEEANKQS
CCR4-NOT transcription complex subunit 2 (Homo sapiens), sequence (Q9NZN8 whole entry, one chain of several): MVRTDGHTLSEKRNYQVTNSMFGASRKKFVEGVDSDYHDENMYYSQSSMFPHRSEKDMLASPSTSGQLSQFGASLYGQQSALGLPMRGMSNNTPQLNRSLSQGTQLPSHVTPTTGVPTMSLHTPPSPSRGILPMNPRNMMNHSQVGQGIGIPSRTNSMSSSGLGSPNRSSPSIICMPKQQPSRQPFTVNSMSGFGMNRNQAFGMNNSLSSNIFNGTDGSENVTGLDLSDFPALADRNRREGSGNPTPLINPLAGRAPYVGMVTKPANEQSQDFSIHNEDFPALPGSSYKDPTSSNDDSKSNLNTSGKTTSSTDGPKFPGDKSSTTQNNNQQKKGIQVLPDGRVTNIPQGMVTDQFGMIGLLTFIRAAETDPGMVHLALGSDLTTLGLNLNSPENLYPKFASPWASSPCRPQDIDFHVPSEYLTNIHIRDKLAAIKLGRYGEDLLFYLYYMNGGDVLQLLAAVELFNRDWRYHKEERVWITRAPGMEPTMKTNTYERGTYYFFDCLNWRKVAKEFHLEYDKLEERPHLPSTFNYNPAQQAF

Row | SMILES | inhibition [6] | heat shock response inhibition (active/not active) (INA-6 [1]) | HSP72 upregulation inhibition (active/not active) (INA-6 [2]) | activity call (active/not active) for inhibition of HSP27 upregulation (INA-6 [3]) | heat shock response inhibition (active/not active) (INA-6 [4]) | Activity (INA-6 [5]) | other results
1 | C=CC(=O)N(CCOCCO)C(C(=O)NC(C)(C)C)c1ccccc1Br (racemic) | – | inactive | inactive | inactive | – | – | –
2 | O=C(NCCN1CCOCC1)C(c1ccccc1)N(Cc1ccccc1)C(=O)/C=C/c1ccc(Cl)cc1Cl (racemic) | Active | Active | Active | Active | Active | Active | –
3 | O=C(NCc1ccccc1)C(c1ccccc1Br)N(Cc1ccccc1)C(=O)/C=C/c1ccccc1 (racemic) | – | inactive | inactive | inactive | – | – | –
4 | O=C(NCc1ccccc1)C(c1ccc(Br)cc1)N(C(=O)CCc1ccccc1)C1CC1 (racemic) | Active | Active | Active | Active | Active | Active | –
5 | O=C(NCc1ccccc1)C(c1ccc(O)cc1)N(C(=O)CCc1ccccc1)C1CC1 (racemic) | – | inactive | inactive | inactive | inactive | – | Activity (INA-6 [7]): inactive
6 | O=C(NCc1ccccc1)C(c1ccc(OCCBr)cc1)N(C(=O)CCc1ccccc1)C1CC1 (racemic) | Active | Active | Active | Active | Active | Active | –
7 | NCCOCCOCCNCCOc1ccc(C(C(=O)NCc2ccccc2)N(C(=O)CCc2ccc(O)cc2)C2CC2)cc1 (stereo not drawn) | – | – | inactive | inactive | inactive | – | –
8 | O=C(NCc1ccccc1)C(c1ccc(Br)cc1)N(C(=O)CCc1ccc(O)cc1)C1CC1 (racemic) | Active | Active | Active | Active | Active | Active | –
9 | O=C(CCCC[C@@H]1SC[C@@H]2NC(=O)N[C@@H]21)NCCOCCOCCNCCCCOc1ccc(CCC(=O)N(C2CC2)C(C(=O)NCc2ccccc2)c2ccc(Br)cc2)cc1 (mixture of isomers) | – | – | inactive | inactive | inactive | – | Activity [8]: Active; Activity [9]: Active; Activity [10]: Active; Activity [11]: Active; Activity [12]: Active; Activity [13]: Active; Activity [14]: Active; Activity [15]: Active; Activity [16]: Active; Activity [17]: Active
10 | C/C=C/C(=O)N(Cc1ccco1)C(C(=O)NC1CCCCC1)c1ccccc1Br (racemic) | – | inactive | inactive | inactive | – | – | –
11 | CCCN(C(=O)/C=C/c1ccccc1)C(C(=O)NCCN1CCOCC1)c1ccccc1Br (racemic) | – | inactive | inactive | inactive | – | – | –

The next lines start with results.

Row | inhibition [6] | SMILES | heat shock response inhibition (active/not active) (INA-6 [1]) | HSP72 upregulation inhibition (active/not active) (INA-6 [2]) | activity call (active/not active) for inhibition of HSP27 upregulation (INA-6 [3]) | heat shock response inhibition (active/not active) (INA-6 [4]) | Activity (INA-6 [5]) | other results
12 | Active | C=CC(=O)N(CCc1ccc(OC)c(OC)c1)C(C(=O)NCCCCC)c1ccccc1Br (racemic) | Active | Active | Active | Active | Active | –
13 | Active | CN(C(=O)/C=C/c1ccccc1)C(C(=O)NCc1ccccc1)c1ccccc1Br (racemic) | Active | Active | Active | Active | Active | –
14 | Active | O=C(NCCN1CCOCC1)C(c1ccccc1Br)N(Cc1ccccc1)C(=O)/C=C/c1ccc(Cl)cc1Cl (racemic) | Active | Active | Active | Active | Active | –
15 | Active | C/C=C/C(=O)N(Cc1ccccc1Cl)C(C(=O)NC(C)(C)C)c1ccccc1Br (racemic) | Active | Active | Active | Active | Active | –
16 | Active | CCCN(C(=O)/C=C/c1ccc(OC)cc1)C(C(=O)NC1CCCCC1)c1ccccc1Br (racemic) | Active | Active | Active | Active | Active | –
17 | Active | O=C(NCc1ccccc1)C(c1ccccc1)N(C(=O)/C=C/c1ccccc1)C1CC1 (racemic) | Active | Active | Active | Active | Active | –
